Data: ChEMBL document CHEMBL4339251, “Prenylated Bibenzyls from the Chinese Liverwort Radula constricta and Their Mitochondria-Derived Paraptotic Cytotoxic Activities” (J Nat Prod, 2019)
Structures can show the parent of a compound that is named as a salt. Activity calls are given as the source filed them. The rule behind the calls is not given here.

Key:
Assay type in all cases: functional, cell-based
KB = experiment: Cytotoxicity in human KB cells assessed as reduction in cell viability incubated for 48 hrs by MTT assay
How it was run: (§1)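 MTT viability. U251 and NCI-H1299 were grown in DMEM, the other lines in RPMI 1640, each with 10% FBS, penicillin and streptomycin, at 37 °C in 5% CO2. Cells were seeded in 96-well plates overnight and exposed to a range of concentrations. MTT (5 mg/mL) was added for 4 h, formazan was dissolved in DMSO and absorbance read at 570 nm. Three independent experiments.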

A549 [1] = experiment: Cytotoxicity in human A549 cells assessed as reduction in cell viability incubated for 48 hrs by MTT assay; conditions: A549, 48 h; how it was run: as §1
SMMC-7721 = experiment: Cytotoxicity in human SMMC7721 cells assessed as reduction in cell viability incubated for 48 hrs by MTT assay; conditions: SMMC-7721, 48 h; how it was run: as §1
HepG2 = experiment: Cytotoxicity in human HepG2 cells assessed as reduction in cell viability incubated for 48 hrs by MTT assay; conditions: HepG2, 48 h
How it was run: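 MTT viability. Cells were seeded in 96-well plates overnight and exposed to a range of concentrations. MTT (5 mg/mL) was added for 4 h, formazan was dissolved in DMSO and absorbance read at 570 nm. Three independent experiments.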

SW-620 = experiment: Cytotoxicity in human SW620 cells assessed as reduction in cell viability incubated for 48 hrs by MTT assay; conditions: SW-620, 48 h; how it was run: as §1
U-251 = experiment: Cytotoxicity in human U251 cells assessed as reduction in cell viability incubated for 48 hrs by MTT assay; conditions: U-251, 48 h; how it was run: as §1
HT-29 = experiment: Cytotoxicity in human HT-29 cells assessed as reduction in cell viability incubated for 48 hrs by MTT assay; conditions: HT-29, 48 h; how it was run: as §1
NCI-H1299 = experiment: Cytotoxicity in human NCI-H1299 cells assessed as reduction in cell viability incubated for 48 hrs by MTT assay; conditions: NCI-H1299, 48 h; how it was run: as §1
MCF7 = experiment: Cytotoxicity in human MCF7 cells assessed as reduction in cell viability incubated for 48 hrs by MTT assay; conditions: MCF7, 48 h; how it was run: as §1
A549 [2] = experiment: Induction of cytoplasmic vacuolization in human A549 cells

| SMILES | IC50 (KB) | IC50 (A549 [1]) | IC50 (SMMC-7721) | IC50 (HepG2) | IC50 (SW-620) | IC50 (U-251) | IC50 (HT-29) | IC50 (NCI-H1299) | IC50 (MCF7) | Activity (A549 [2]) |
| --- | --- | --- | --- | --- | --- | --- | --- | --- | --- | --- |
| CC(C)=CCCC1(C)Oc2cc(O)cc(CCc3ccccc3)c2CC1O (racemic) | > 40 µM | > 40 µM | > 40 µM | > 40 µM | > 40 µM | > 40 µM | > 40 µM | > 40 µM | > 40 µM | – |
| CC(C)(O)[C@H]1CC[C@@]2(C)Oc3cc(O)cc(CCc4ccccc4)c3[C@@H]1[C@H]2O | > 40 µM | > 40 µM | > 40 µM | > 40 µM | > 40 µM | > 40 µM | > 40 µM | > 40 µM | > 40 µM | – |
| C=C(C)C(O)Cc1c(O)cc(CCc2ccccc2)c(C(=O)OC)c1O (racemic) | > 40 µM | 36.6 µM | 9 µM | 34.9 µM | 22.2 µM | 8.7 µM | 29.6 µM | > 40 µM | 37.9 µM | – |
| CC1=CC(=O)c2c(O)cc(CCc3ccccc3O)cc2OC1 | > 40 µM | > 40 µM | > 40 µM | > 40 µM | > 40 µM | > 40 µM | > 40 µM | > 40 µM | > 40 µM | – |
| COc1cc(CCc2ccccc2)c2c(c1)OC(C)(C)CC2 | > 40 µM | > 40 µM | > 40 µM | > 40 µM | > 40 µM | 26.1 µM | > 40 µM | > 40 µM | > 40 µM | – |
| CC1=CCc2c(O)cc(CCc3ccccc3)cc2OC1 | > 40 µM | > 40 µM | > 40 µM | > 40 µM | > 40 µM | > 40 µM | > 40 µM | > 40 µM | > 40 µM | – |
| COC(=O)c1c(CCc2ccccc2)cc(O)c2c1OC(C)(C)C(O)C2 (racemic) | > 40 µM | > 40 µM | > 40 µM | > 40 µM | > 40 µM | > 40 µM | > 40 µM | > 40 µM | > 40 µM | – |
| CC(C)=CCCC(C)(O)CCc1c(O)cc(O)cc1CCc1ccccc1 (racemic) | 29.6 µM | > 40 µM | 38.7 µM | > 40 µM | > 40 µM | 36.7 µM | > 40 µM | > 40 µM | > 40 µM | – |
| CC1(C)CCc2c(CCc3ccccc3)cc(O)cc2O1 | > 40 µM | > 40 µM | > 40 µM | > 40 µM | > 40 µM | > 40 µM | > 40 µM | > 40 µM | > 40 µM | Active |
| CC(C)=CCC/C(C)=C/Cc1c(O)cc(O)cc1CCc1ccccc1 | 25.7 µM | > 40 µM | 24.5 µM | 36 µM | 25.6 µM | 9.3 µM | > 40 µM | > 40 µM | > 40 µM | – |
| CC1=CCc2c(O)cc(CCc3ccccc3O)cc2OC1 | > 40 µM | 28.9 µM | 40 µM | 28.2 µM | > 40 µM | 38.6 µM | 24.3 µM | > 40 µM | > 40 µM | Active |
| C=C(C)[C@@H](O)CC/C(C)=C/Cc1c(O)cc(O)cc1CCc1ccccc1 | 17.2 µM | 25.5 µM | 29.5 µM | 22.2 µM | 19.7 µM | > 40 µM | 29 µM | > 40 µM | 28.9 µM | Active |
| O=C1C=Cc2c(O)cc(CCc3ccccc3O)cc2OC1 | > 40 µM | > 40 µM | 14.7 µM | > 40 µM | 13.8 µM | 21.7 µM | > 40 µM | > 40 µM | 33.2 µM | – |
| C=C(CCC=C(C)C)[C@H](O)Cc1c(O)cc(O)cc1CCc1ccccc1 | 16.8 µM | 26 µM | 15.8 µM | 20.4 µM | 15.2 µM | 9.1 µM | 19.8 µM | > 40 µM | 18.7 µM | – |
| COC(=O)c1c(CCc2ccccc2)cc2c(c1O)CC(C(C)(C)O)O2 (racemic) | > 40 µM | > 40 µM | > 40 µM | > 40 µM | > 40 µM | > 40 µM | > 40 µM | > 40 µM | > 40 µM | – |
| C=C(C)[C@H]1CC[C@@]2(C)Oc3cc(O)cc(CCc4ccccc4)c3[C@@H]1[C@H]2O | 38 µM | 28 µM | 28.4 µM | 31.6 µM | 21.3 µM | 14.6 µM | 35.3 µM | > 40 µM | 37 µM | – |
| CC(C)=CCC[C@@]1(C)C=Cc2c(CCc3ccccc3)cc(O)cc2O1 | 28.1 µM | > 40 µM | 24.8 µM | 35 µM | 18.5 µM | 8.9 µM | > 40 µM | > 40 µM | > 40 µM | – |
| COC(=O)c1c(CCc2ccccc2)cc2c(c1O)CC(O)C(C)(C)O2 (racemic) | > 40 µM | > 40 µM | > 40 µM | > 40 µM | > 40 µM | > 40 µM | > 40 µM | > 40 µM | > 40 µM | – |
| CC1(C)[C@@H]2c3c(CCc4ccccc4)cc(O)cc3O[C@]3(C)CC[C@H]1[C@H]23 | 16 µM | 9.8 µM | 13.5 µM | 13.1 µM | 10.4 µM | 25.6 µM | > 10 µM | 7.5 µM | 20 µM | Active |
| COc1cccc2c1C(=O)c1c(O)c3c(c(O)c1C2=O)C[C@@](O)(C(=O)CO)C[C@@H]3O[C@H]1C[C@H](N)[C@H](O)[C@H](C)O1 [DOXORUBICIN HYDROCHLORIDE] | 3.2 µM | – | 0.8 µM | – | 1.2 µM | 2.9 µM | 3.8 µM | 0.8 µM | – | – |
